Drawing on ChEMBL document CHEMBL1255454, “Systematic approach to optimizing specifically targeted antimicrobial peptides against Streptococcus mutans” (2010), this text covers MIC for 20 compounds.

A word on the MIC: it is the smallest concentration in the dilution series that meets the test's criterion for growth inhibition. Higher therefore signals a need for much substance.

One experiment has as its system Streptococcus mutans. As to the kind of experiment: Antimicrobial activity against Streptococcus mutans UA159 after 16 to 20 hrs by broth microdilution assay. Type of experiment: functional. In outline: (§1)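 Broth microdilution. Twofold peptide dilutions were made in 50% BHI–50% sterile water for oral streptococci and in 1× Mueller-Hinton broth for the other bacteria. First round 500 to 0.97 µg/ml; a second round of 64 to 0.5 µg/ml was run in some cases, reporting its mode. Inoculum ~1 × 10^5 CFU/ml, 37°C for 16–20 h. Read A600; MIC taken as complete inhibition or ≥90% turbidity reduction versus peptide-free control.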
On the technique in general: In broth dilution the organism is exposed to a series of concentrations in liquid medium.

The test system of another experiment is Streptococcus sanguinis. As to the kind of experiment: Antimicrobial activity against Streptococcus sanguinis NY101 after 16 to 20 hrs by broth microdilution assay. Type of experiment: functional. The procedure, abridged: as §1
A further experiment concerns Streptococcus mitis. Nature of the experiment: Antimicrobial activity against Streptococcus mitis ATCC 903 after 16 to 20 hrs by broth microdilution assay. It is filed as functional. In outline:
as §1

The nature of experiment [1]: Antimicrobial activity against Streptococcus gordonii Challis DL1 after 16 to 20 hrs by broth microdilution assay. It is filed as functional, Streptococcus gordonii str. Challis. The procedure, abridged:
as §1

The test system of a further experiment is Staphylococcus aureus. As to the kind of experiment: Antimicrobial activity against methicillin-resistant Staphylococcus aureus after 16 to 20 hrs by broth microdilution assay. It is filed as functional. In outline:
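MRSA grown aerobically in BHI at 37°C. Broth microdilution: 2-fold peptide dilutions in 1× Mueller-Hinton broth, first round 500 to 0.97 µg/ml; if activity below 62.5 µg/ml, sometimes a second round at 64 to 0.5 µg/ml, reporting the mode. Inoculum ~1 × 10^5 CFU/ml, 37°C for 16-20 h. A600 read. MIC = lowest concentration giving complete inhibition or ≥90% turbidity reduction versus peptide-free control.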

For the next experiment, the system named is Pseudomonas aeruginosa. Nature of the experiment: Antimicrobial activity against Pseudomonas aeruginosa PAK after 16 to 20 hrs by broth microdilution assay. Type of experiment: functional. In outline: as §1

Values after ≈ are worked out from the molar mass of the structure shown. Square brackets hold non-standard residues; d marks the D form. Peptide text beside a SMILES is read from it. Aoc = NCCCCCCCC(=O)O

H-RWRRLLKKLHHLLHSGGFIKHFIHRF-NH2: the MIC in the experiment with Streptococcus mutans was 8 µg/mL; with Streptococcus sanguinis, 32 µg/mL; in the experiment on Streptococcus mitis it was 32 µg/mL; in experiment [1], 16 µg/mL; against Staphylococcus aureus, 32 µg/mL; in the experiment with Pseudomonas aeruginosa it was 32 µg/mL.
Turning to `CC[C@H](C)[C@H](NC(=O)[C@H](Cc1ccccc1)NC(=O)CCCCCCCNC(=O)[C@H](Cc1cnc[nH]1)NC(=O)[C@H](CC(C)C)NC(=O)[C@H](CC(C)C)NC(=O)[C@H](Cc1cnc[nH]1)NC(=O)[C@H](Cc1cnc[nH]1)NC(=O)[C@H](CC(C)C)NC(=O)[C@H](CCCCN)NC(=O)[C@H](CCCCN)NC(=O)[C@H](CC(C)C)NC(=O)[C@H](CC(C)C)NC(=O)[C@H](CCCNC(=N)N)NC(=O)[C@H](CCCNC(=N)N)NC(=O)[C@H](Cc1c[nH]c2ccccc12)NC(=O)[C@@H](N)CCCNC(=N)N)C(=O)N[C@@H](CCCCN)C(=O)N[C@@H](Cc1cnc[nH]1)C(=O)N[C@@H](Cc1ccccc1)C(=O)N[C@H](C(=O)N[C@@H](Cc1cnc[nH]1)C(=O)N[C@@H](CCCNC(=N)N)C(=O)N[C@@H](Cc1ccccc1)C(N)=O)[C@@H](C)CC` (H-RWRRLLKKLHHLLH[Aoc]FIKHFIHRF-NH2), the MIC against Streptococcus mutans worked out at 8 µg/mL (≈ 2.44 µM); with Streptococcus sanguinis it was 16 µg/mL (≈ 4.89 µM); with Streptococcus mitis, 32 µg/mL (≈ 9.78 µM); in experiment [1], 16 µg/mL (≈ 4.89 µM); against Staphylococcus aureus it was 62.5 µg/mL (≈ 19.1 µM); against Pseudomonas aeruginosa it was 32 µg/mL (≈ 9.78 µM).
Regarding `CC[C@H](C)[C@H](NC(=O)[C@H](Cc1ccccc1)NC(=O)[C@H](Cc1cnc[nH]1)NC(=O)[C@H](CCCCN)NC(=O)[C@@H](NC(=O)[C@@H](N)Cc1ccccc1)[C@@H](C)CC)C(=O)N[C@@H](Cc1cnc[nH]1)C(=O)N[C@@H](CCCNC(=N)N)C(=O)N[C@@H](Cc1ccccc1)C(=O)NCCCCCCCC(=O)N[C@@H](CC(C)C)C(=O)N[C@@H](CCC(N)=O)C(=O)N[C@@H](CC(C)C)C(=O)N[C@@H](CC(C)C)C(=O)N[C@@H](CCCCN)C(=O)N[C@@H](CCC(N)=O)C(=O)N[C@@H](CC(C)C)C(=O)N[C@@H](CC(C)C)C(=O)N[C@@H](CCCCN)C(=O)N[C@@H](CC(C)C)C(=O)N[C@@H](CC(C)C)C(=O)N[C@@H](CCCCN)C(=O)N[C@@H](CCC(N)=O)C(=O)N[C@@H](Cc1ccccc1)C(N)=O` (H-FIKHFIHRF[Aoc]LQLLKQLLKLLKQF-NH2), the MIC against Streptococcus mutans stood at 16 µg/mL (≈ 5.17 µM); against Streptococcus sanguinis, 32 µg/mL (≈ 10.3 µM); against Streptococcus mitis, 62.5 µg/mL (≈ 20.2 µM); in experiment [1], 32 µg/mL (≈ 10.3 µM); with Staphylococcus aureus it was 62.5 µg/mL (≈ 20.2 µM); with Pseudomonas aeruginosa, 62.5 µg/mL (≈ 20.2 µM).
With H-FIKHFIHRFSGGLQLLKQLLKLLKQF-NH2, the MIC against Streptococcus mutans stood at 16 µg/mL; in the experiment with Streptococcus sanguinis, 32 µg/mL; in the experiment on Streptococcus mitis, 62.5 µg/mL; in experiment [1], 8 µg/mL; against Staphylococcus aureus, 32 µg/mL; with Pseudomonas aeruginosa, 32 µg/mL.
Turning to H-RWRRLLKKLHHLLH-NH2, the MIC with Streptococcus mutans came to 8 µg/mL; in the experiment on Streptococcus sanguinis, 16 µg/mL; against Streptococcus mitis it was 32 µg/mL; in experiment [1], 16 µg/mL; in the experiment on Staphylococcus aureus it was 16 µg/mL; against Pseudomonas aeruginosa it was 8 µg/mL.
As for H-RWRWRWFSATFIKHFIHRF-NH2, the MIC was 8 µg/mL in the experiment with Streptococcus mutans; 32 µg/mL against Streptococcus sanguinis; 16 µg/mL in the experiment with Streptococcus mitis; 62.5 µg/mL in experiment [1]; 62.5 µg/mL against Staphylococcus aureus; 62.5 µg/mL with Pseudomonas aeruginosa.
For the compound H-LQLLKQLLKLLKQFSATFIKHFIHRF-NH2, the MIC against Streptococcus mutans is 8 µg/mL; against Streptococcus sanguinis, 16 µg/mL; against Streptococcus mitis, 32 µg/mL; in experiment [1] it was 16 µg/mL; against Staphylococcus aureus, 32 µg/mL; in the experiment on Pseudomonas aeruginosa it was 32 µg/mL.
With H-FIKHFIHRFGGGIKQLLHFFQRF-NH2, the MIC worked out at 8 µg/mL with Streptococcus mutans; 32 µg/mL in the experiment with Streptococcus sanguinis; 16 µg/mL in the experiment on Streptococcus mitis; 32 µg/mL in experiment [1]; 62.5 µg/mL against Staphylococcus aureus; 125 µg/mL in the experiment on Pseudomonas aeruginosa.
Consider H-IKQLLHFFQRF-NH2, for which the MIC in the experiment with Streptococcus mutans turned out to be 24 µg/mL; with Streptococcus sanguinis, 62.5 µg/mL; against Streptococcus mitis it was 62.5 µg/mL; in experiment [1], 32 µg/mL; with Staphylococcus aureus, 62.5 µg/mL; in the experiment on Pseudomonas aeruginosa, 62.5 µg/mL.
For H-LQLLKQLLKLLKQFSGGFIKHFIHRF-NH2, the MIC against Streptococcus mutans was found to be 8 µg/mL; against Streptococcus sanguinis, 16 µg/mL; in the experiment on Streptococcus mitis, 32 µg/mL; in experiment [1], 16 µg/mL; against Staphylococcus aureus it was 32 µg/mL; against Pseudomonas aeruginosa, 32 µg/mL.
For H-FIKHFIHRFSATLQLLKQLLKLLKQF-NH2, the MIC was 16 µg/mL against Streptococcus mutans; 16 µg/mL in the experiment on Streptococcus sanguinis; 32 µg/mL in the experiment with Streptococcus mitis; 8 µg/mL in experiment [1]; 62.5 µg/mL in the experiment on Staphylococcus aureus; 32 µg/mL against Pseudomonas aeruginosa.
Regarding H-RWRWRWFGGGFIKHFIHRF-NH2, the MIC in the experiment on Streptococcus mutans was determined as 8 µg/mL; against Streptococcus sanguinis, 32 µg/mL; in the experiment with Streptococcus mitis, 32 µg/mL; in experiment [1], 32 µg/mL; against Staphylococcus aureus, 32 µg/mL; with Pseudomonas aeruginosa, 62.5 µg/mL.
For H-RWRWRWFSGGFIKHFIHRF-NH2, the MIC worked out at 8 µg/mL against Streptococcus mutans; 32 µg/mL in the experiment with Streptococcus sanguinis; 32 µg/mL in the experiment with Streptococcus mitis; 32 µg/mL in experiment [1]; 32 µg/mL with Staphylococcus aureus; 62.5 µg/mL against Pseudomonas aeruginosa.
Consider `CC[C@H](C)[C@H](NC(=O)[C@H](Cc1ccccc1)NC(=O)CCCCCCCNC(=O)[C@H](Cc1ccccc1)NC(=O)[C@H](CCC(N)=O)NC(=O)[C@H](CCCCN)NC(=O)[C@H](CC(C)C)NC(=O)[C@H](CC(C)C)NC(=O)[C@H](CCCCN)NC(=O)[C@H](CC(C)C)NC(=O)[C@H](CC(C)C)NC(=O)[C@H](CCC(N)=O)NC(=O)[C@H](CCCCN)NC(=O)[C@H](CC(C)C)NC(=O)[C@H](CC(C)C)NC(=O)[C@H](CCC(N)=O)NC(=O)[C@@H](N)CC(C)C)C(=O)N[C@@H](CCCCN)C(=O)N[C@@H](Cc1cnc[nH]1)C(=O)N[C@@H](Cc1ccccc1)C(=O)N[C@H](C(=O)N[C@@H](Cc1cnc[nH]1)C(=O)N[C@@H](CCCNC(=N)N)C(=O)N[C@@H](Cc1ccccc1)C(N)=O)[C@@H](C)CC` (H-LQLLKQLLKLLKQF[Aoc]FIKHFIHRF-NH2), for which the MIC amounted to 8 µg/mL (≈ 2.59 µM) in the experiment on Streptococcus mutans; 32 µg/mL (≈ 10.3 µM) against Streptococcus sanguinis; 32 µg/mL (≈ 10.3 µM) with Streptococcus mitis; 16 µg/mL (≈ 5.17 µM) in experiment [1]; 62.5 µg/mL (≈ 20.2 µM) against Staphylococcus aureus; 32 µg/mL (≈ 10.3 µM) in the experiment with Pseudomonas aeruginosa.
As to H-FIKHFIHRFSGGRWRRLLKKLHHLLH-NH2, the MIC amounted to 16 µg/mL in the experiment with Streptococcus mutans; 16 µg/mL against Streptococcus sanguinis; 62.5 µg/mL in the experiment with Streptococcus mitis; 32 µg/mL in experiment [1]; 32 µg/mL against Staphylococcus aureus; 32 µg/mL against Pseudomonas aeruginosa.
Regarding H-FIKHFIHRFSGGRWRWRWF-NH2, the MIC stood at 8 µg/mL against Streptococcus mutans; 32 µg/mL in the experiment with Streptococcus sanguinis; 32 µg/mL against Streptococcus mitis; 32 µg/mL in experiment [1]; 32 µg/mL in the experiment with Staphylococcus aureus; 62.5 µg/mL with Pseudomonas aeruginosa.
For the compound H-IKQLLHFFQRFGGGFIKHFIHRF-NH2, the MIC against Streptococcus mutans stood at 8 µg/mL; with Streptococcus sanguinis, 32 µg/mL; with Streptococcus mitis, 16 µg/mL; in experiment [1] it was 32 µg/mL; against Staphylococcus aureus, 62.5 µg/mL; in the experiment with Pseudomonas aeruginosa, 125 µg/mL.
For the compound `CC[C@H](C)[C@H](NC(=O)[C@H](Cc1ccccc1)NC(=O)CCCCCCCNC(=O)[C@H](Cc1ccccc1)NC(=O)[C@H](Cc1c[nH]c2ccccc12)NC(=O)[C@H](CCCNC(=N)N)NC(=O)[C@H](Cc1c[nH]c2ccccc12)NC(=O)[C@H](CCCNC(=N)N)NC(=O)[C@H](Cc1c[nH]c2ccccc12)NC(=O)[C@@H](N)CCCNC(=N)N)C(=O)N[C@@H](CCCCN)C(=O)N[C@@H](Cc1cnc[nH]1)C(=O)N[C@@H](Cc1ccccc1)C(=O)N[C@H](C(=O)N[C@@H](Cc1cnc[nH]1)C(=O)N[C@@H](CCCNC(=N)N)C(=O)N[C@@H](Cc1ccccc1)C(N)=O)[C@@H](C)CC` (H-RWRWRWF[Aoc]FIKHFIHRF-NH2), the MIC in the experiment with Streptococcus mutans came out at 32 µg/mL (≈ 12.5 µM); in the experiment on Streptococcus sanguinis, 32 µg/mL (≈ 12.5 µM); against Streptococcus mitis it was 32 µg/mL (≈ 12.5 µM); in experiment [1], 62.5 µg/mL (≈ 24.4 µM); against Staphylococcus aureus, 62.5 µg/mL (≈ 24.4 µM); against Pseudomonas aeruginosa, 125 µg/mL (≈ 48.8 µM).
For H-LQLLKQLLKLLKQF-NH2, the MIC worked out at 8 µg/mL in the experiment on Streptococcus mutans; 8 µg/mL in the experiment with Streptococcus sanguinis; 16 µg/mL against Streptococcus mitis; 8 µg/mL in experiment [1]; 16 µg/mL with Staphylococcus aureus; 8 µg/mL in the experiment on Pseudomonas aeruginosa.
Take H-FKKFWKWFRRFGGGFIKHFIHRF-NH2: the MIC in the experiment with Streptococcus mutans stood at 8 µg/mL; in the experiment with Streptococcus sanguinis, 32 µg/mL; in the experiment with Streptococcus mitis, 62.5 µg/mL; in experiment [1], 125 µg/mL; against Staphylococcus aureus it was 32 µg/mL; in the experiment with Pseudomonas aeruginosa it was 125 µg/mL.
